The source made the active and inactive calls. No cut-off for these calls is given here.
Assays:
[1] = Inhibition of PI3Kbeta (1 to 1070)/6xHis-tagged p85 (1 to 724) (unknown origin) using diC8-PIP2 as substrate preincubated for 30 mins followed by substrate addition measured after 45 to 60 mins; set-up: species or system Homo sapiens
[2] = Inhibition of PI3Kalpha (1 to 1068)/6xHis-tagged p85 (1 to 724) (unknown origin) using diC8-PIP2 as substrate preincubated for 30 mins followed by substrate addition measured after 45 to 60 mins; set-up: species or system Homo sapiens
[3] = biological target: T1, Phosphatidylinositol 4-kinase alpha (Homo sapiens, UniProt P42356); experiment: Inhibition of GST-tagged PI4K-alpha (1 to 2044) (unknown origin) using D-myo-phosphatidylinositol as substrate preincubated for 30 mins followed by substrate addition measured after 180 mins by luminescence assay
Target sequence in this assay (P42356 whole entry): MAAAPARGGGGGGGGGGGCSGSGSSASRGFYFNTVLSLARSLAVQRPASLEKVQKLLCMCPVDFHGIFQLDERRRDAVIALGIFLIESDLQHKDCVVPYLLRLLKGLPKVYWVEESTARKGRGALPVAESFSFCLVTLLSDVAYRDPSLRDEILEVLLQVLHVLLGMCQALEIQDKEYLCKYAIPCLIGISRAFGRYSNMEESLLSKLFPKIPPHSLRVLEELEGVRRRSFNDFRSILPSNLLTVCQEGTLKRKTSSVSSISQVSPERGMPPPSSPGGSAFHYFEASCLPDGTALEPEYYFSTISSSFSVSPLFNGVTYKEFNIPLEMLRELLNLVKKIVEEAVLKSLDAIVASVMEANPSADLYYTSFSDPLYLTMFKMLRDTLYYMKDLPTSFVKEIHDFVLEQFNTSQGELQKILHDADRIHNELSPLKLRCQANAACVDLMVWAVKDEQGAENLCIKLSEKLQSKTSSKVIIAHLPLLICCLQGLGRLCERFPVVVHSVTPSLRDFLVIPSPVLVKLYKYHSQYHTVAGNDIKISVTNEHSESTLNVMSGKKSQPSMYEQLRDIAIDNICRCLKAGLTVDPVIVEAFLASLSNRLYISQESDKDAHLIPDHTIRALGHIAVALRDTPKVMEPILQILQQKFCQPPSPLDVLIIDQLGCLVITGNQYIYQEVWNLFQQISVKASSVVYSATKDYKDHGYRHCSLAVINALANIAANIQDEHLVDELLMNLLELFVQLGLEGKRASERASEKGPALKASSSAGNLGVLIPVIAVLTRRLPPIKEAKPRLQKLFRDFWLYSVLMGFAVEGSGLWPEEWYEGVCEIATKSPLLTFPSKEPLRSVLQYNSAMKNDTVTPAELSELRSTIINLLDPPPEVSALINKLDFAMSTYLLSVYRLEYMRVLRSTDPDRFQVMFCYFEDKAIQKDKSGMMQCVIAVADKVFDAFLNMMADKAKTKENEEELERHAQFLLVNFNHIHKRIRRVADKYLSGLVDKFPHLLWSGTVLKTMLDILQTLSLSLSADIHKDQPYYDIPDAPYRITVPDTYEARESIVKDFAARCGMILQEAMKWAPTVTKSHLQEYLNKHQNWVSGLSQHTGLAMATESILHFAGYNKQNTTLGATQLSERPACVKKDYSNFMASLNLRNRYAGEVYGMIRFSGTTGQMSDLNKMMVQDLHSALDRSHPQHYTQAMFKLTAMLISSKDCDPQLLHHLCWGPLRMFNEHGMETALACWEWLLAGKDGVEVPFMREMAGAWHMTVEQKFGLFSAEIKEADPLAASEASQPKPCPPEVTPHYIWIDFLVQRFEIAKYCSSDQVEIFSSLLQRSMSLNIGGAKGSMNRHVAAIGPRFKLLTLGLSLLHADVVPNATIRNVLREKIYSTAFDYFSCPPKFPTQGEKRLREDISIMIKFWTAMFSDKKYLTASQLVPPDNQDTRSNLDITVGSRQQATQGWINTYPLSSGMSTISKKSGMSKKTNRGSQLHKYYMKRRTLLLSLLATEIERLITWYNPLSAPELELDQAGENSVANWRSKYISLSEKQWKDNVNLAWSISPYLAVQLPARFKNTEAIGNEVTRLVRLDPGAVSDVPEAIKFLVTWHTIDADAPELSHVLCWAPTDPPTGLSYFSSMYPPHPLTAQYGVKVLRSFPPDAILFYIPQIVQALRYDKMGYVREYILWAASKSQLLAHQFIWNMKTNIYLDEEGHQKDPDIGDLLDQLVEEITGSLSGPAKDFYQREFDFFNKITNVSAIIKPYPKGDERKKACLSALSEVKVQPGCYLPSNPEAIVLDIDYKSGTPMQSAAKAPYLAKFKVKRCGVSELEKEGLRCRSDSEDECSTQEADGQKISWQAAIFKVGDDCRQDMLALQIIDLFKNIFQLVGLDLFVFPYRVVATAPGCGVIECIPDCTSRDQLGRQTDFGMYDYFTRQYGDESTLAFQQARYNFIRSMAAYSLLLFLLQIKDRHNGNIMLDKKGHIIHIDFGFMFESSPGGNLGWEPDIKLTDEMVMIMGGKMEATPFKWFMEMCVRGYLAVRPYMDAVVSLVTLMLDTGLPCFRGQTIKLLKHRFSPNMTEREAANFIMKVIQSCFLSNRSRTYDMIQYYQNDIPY

[4] = Inhibition of 6xHis-tagged PI4K-beta (13 to 828) 316 to 330 deletion mutant (unknown origin) using D-myo-phosphatidylinositol as substrate preincubated for 30 mins followed by substrate addition measured after 180 mins by luminescence assay; set-up: species or system Homo sapiens
[5] = Inhibition of PI3Kdelta (1 to 1044)/6xHis-tagged p85 (1 to 724) (unknown origin) using diC8-PIP2 as substrate preincubated for 30 mins followed by substrate addition measured after 45 to 60 mins; set-up: species or system Homo sapiens
Hepatitis C virus [6] = experiment: Antiviral activity against Hepatitis C virus genotype 1b expressed in ET cells after 48 hrs by luciferase reporter gene assay; type: functional, organism-based, Hepacivirus hominis
[7] = biological target: Phosphatidylinositol 4,5-bisphosphate 3-kinase catalytic subunit gamma isoform (Homo sapiens, UniProt P48736)
[8] = AUC in Sprague-Dawley rat at 5 mg/kg, po; type: ADME, organism-based; set-up: dose 5 mg/kg, route oral; settings: plasma
In short: (§1)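 Rats were given a single dose of compound formulated in DMSO/cyclodextrin, either intravenously at 1 mg/kg or orally at 5 mg/kg. Each parameter comes from the matching route arm. Dose-normalized AUC is expressed as h kg ng mL⁻¹ mg⁻¹.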

[9] = biological target: T1, Phosphatidylinositol 4-kinase alpha; experiment: Competitive inhibition of GST-tagged PI4K-alpha (1 to 2044) (unknown origin) in presence of ATP
[10] = Oral bioavailability in Sprague-Dawley rat at 5 mg/kg; type: ADME, organism-based; settings: Sprague-Dawley, in vivo; in short: as §1
[11] = Tmax in Sprague-Dawley rat at 5 mg/kg, po; type: ADME, organism-based; set-up: dose 5 mg/kg, route oral; settings: Sprague-Dawley, in vivo; in short: as §1
[12] = Half life in Sprague-Dawley rat at 5 mg/kg, po; type: ADME, organism-based; set-up: dose 5 mg/kg, route oral; settings: Sprague-Dawley, in vivo; in short: as §1
[13] = Cmax in Sprague-Dawley rat at 5 mg/kg, po; type: ADME, organism-based; set-up: dose 5 mg/kg, route oral; settings: Sprague-Dawley, in vivo; in short: as §1
Hepatitis C virus [14] = experiment: Antiviral activity against Hepatitis C virus genotype 1a expressed in ET cells after 48 hrs by luciferase reporter gene assay; type: functional, organism-based, Hepacivirus hominis, subtype 1a
Hepatitis C virus [15] = experiment: Antiviral activity against Hepatitis C virus genotype 2a expressed in human Huh-7 Lunet cells after 48 hrs by luciferase reporter gene assay; type: functional, organism-based, Hepacivirus hominis; settings: Hepatitis C virus, genotype 2a, Huh-7, 48 h
[16] = Hepatitis C virus, genotype 1b, ET, 48 h

Chain of Phosphatidylinositol 4,5-bisphosphate 3-kinase catalytic subunit gamma isoform (P48736 whole entry, canonical isoform): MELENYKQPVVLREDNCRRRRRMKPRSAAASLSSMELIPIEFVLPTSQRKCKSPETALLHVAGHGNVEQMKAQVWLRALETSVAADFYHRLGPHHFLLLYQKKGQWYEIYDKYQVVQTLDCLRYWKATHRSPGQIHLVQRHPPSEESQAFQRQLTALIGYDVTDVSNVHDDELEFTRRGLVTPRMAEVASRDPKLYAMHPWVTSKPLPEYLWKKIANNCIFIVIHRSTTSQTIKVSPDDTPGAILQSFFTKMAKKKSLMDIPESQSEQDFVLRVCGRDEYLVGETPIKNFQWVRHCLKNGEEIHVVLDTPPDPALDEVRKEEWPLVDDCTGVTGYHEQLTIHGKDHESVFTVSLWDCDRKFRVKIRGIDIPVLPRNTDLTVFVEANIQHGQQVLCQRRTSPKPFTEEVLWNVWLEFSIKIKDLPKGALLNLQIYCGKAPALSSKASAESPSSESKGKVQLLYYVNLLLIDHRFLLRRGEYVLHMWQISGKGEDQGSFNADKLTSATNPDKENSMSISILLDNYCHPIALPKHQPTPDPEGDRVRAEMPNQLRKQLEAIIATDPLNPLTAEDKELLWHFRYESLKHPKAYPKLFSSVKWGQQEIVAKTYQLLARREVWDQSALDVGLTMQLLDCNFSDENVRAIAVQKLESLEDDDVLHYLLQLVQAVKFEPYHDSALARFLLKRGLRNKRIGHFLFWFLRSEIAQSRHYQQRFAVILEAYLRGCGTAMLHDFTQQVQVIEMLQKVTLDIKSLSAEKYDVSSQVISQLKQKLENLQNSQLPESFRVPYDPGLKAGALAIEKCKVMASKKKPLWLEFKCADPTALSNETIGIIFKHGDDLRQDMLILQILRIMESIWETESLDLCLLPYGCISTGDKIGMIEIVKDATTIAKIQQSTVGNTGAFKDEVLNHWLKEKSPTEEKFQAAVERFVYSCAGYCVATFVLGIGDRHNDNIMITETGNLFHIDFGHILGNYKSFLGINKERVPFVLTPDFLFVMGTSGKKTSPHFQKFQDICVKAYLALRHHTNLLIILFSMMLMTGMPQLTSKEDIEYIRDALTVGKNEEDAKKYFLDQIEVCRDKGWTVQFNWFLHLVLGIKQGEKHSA

Structure (SMILES) | pIC50 [1] | pIC50 [2] | IC50 [3] [nM] | pIC50 [4] | pIC50 [5] | IC50 (Hepatitis C virus [6]; [16]) [nM] | IC50 [7] [nM] | AUC [8] [ng·h/mL] | inhibition [9] | bioavailability [10] [%] | Tmax [11] [h] | half-life [12] [h] | Cmax [13] [ng/mL] | EC50 (Hepatitis C virus [14]; Hepatitis C virus, subtype 1a, ET, 48 h) [nM] | EC50 (Hepatitis C virus [15]) [nM] | EC50 (Hepatitis C virus [6]; [16]) [nM] | pIC50 (Hepatitis C virus [14]; et) | pIC50 (Hepatitis C virus [6]; et)
Nc1ncc(-c2ccc3nc(N)n(-c4ccccc4)c(=O)c3c2)cc1NS(=O)(=O)c1ccc(F)cc1F | 5.3 | 6.7 | 0.794 | 7.5 | 6.4 | 15.8 |  |  |  |  |  |  |  |  |  |  |  | 
COc1ncc(-c2ccc3nc(N)n(C4CCOCC4)c(=O)c3c2)cc1S(=O)(=O)Nc1ccc(F)cc1F | 5.4 | 6.6 | 10 | 5.9 | 6.6 | 3.98 | 501 |  |  |  |  |  |  |  |  |  |  | 
COc1ncc(-c2ccc3nc(N)c(-c4ccc(N5CCOCC5)cc4)cc3c2)cc1NS(=O)(=O)c1ccc(F)cc1F | 5 | 5.6 | 39.8 | 5.5 | 6.2 |  | 631 | 5000 | Active | 38 | 0.67 | 2.39 | 1390 | 31.6 | 20 | 3.98 |  | 
COc1ncc(-c2ccc3nc(N)c(-c4ccccc4)cc3c2)cc1NS(=O)(=O)c1ccc(F)cc1F | 5.9 | 6.5 | 100 | 5.8 | 6.9 | 10 | 63.1 |  |  |  |  |  |  |  |  |  |  | 
COc1ncc(-c2ccc3nc(N)n(-c4ccccc4C(F)(F)F)c(=O)c3c2)cc1S(=O)(=O)Nc1ccc(F)cc1F | 5 |  | 15.8 | 5.8 | 5.5 |  | 3160 |  |  |  |  |  |  |  |  |  | 7.7 | 8.5
COc1ncc(-c2ccc3nc(N)n(-c4ccccc4)c(=O)c3c2)cc1NS(=O)(=O)c1ccc(C)cc1 | 5.6 | 7.3 | 15.8 | 6.2 | 8 | 3.16 |  |  |  |  |  |  |  |  |  |  |  | 
COc1ncc(-c2ccc3nc(N)n(-c4ccccc4)c(=O)c3c2)cc1NS(=O)(=O)c1cccc(C)c1 | 6.3 | 7.1 | 3.98 | 6.4 | 7.3 | 1.26 | 50.1 |  |  |  |  |  |  |  |  |  |  | 
COc1ncc(-c2ccc3nc(N)n(-c4ccccc4C)c(=O)c3c2)cc1S(=O)(=O)Nc1ccc(F)cc1F | 5.7 | 6.5 | 10 | 6.1 | 6.7 | 2.51 | 316 |  |  |  |  |  |  |  |  |  |  | 
COc1ccc(-c2ccc3nc(N)n(-c4ccccc4)c(=O)c3c2)cc1NS(=O)(=O)c1ccc(F)cc1F | 4 | 5.8 | 316 | 6.8 | 5.4 | 31.6 | 316 |  |  |  |  |  |  |  |  |  |  | 
COc1ncc(-c2ccc3nc(N)n(-c4ccccc4)c(=O)c3c2)cc1N(C)S(=O)(=O)c1ccc(F)cc1F | 4.5 | 5.5 | 3980 | 5 | 4.8 | > 2000 | 3980 |  |  |  |  |  |  |  |  |  |  | 
COc1ncc(-c2ccc3ncnc(N4CCOCC4)c3c2)cc1NS(=O)(=O)c1ccc(F)cc1F | 8.7 | 8.9 | 1.58 | 7.7 | 8.9 |  | 2.51 |  |  |  |  |  |  |  |  |  |  | 
COc1ncc(-c2ccc3nc(N)n(-c4ccccc4)c(=O)c3c2)cc1NS(=O)(=O)C(C)C | 5.3 | 6.4 | 126 | 5.9 | 6.7 | 31.6 | 501 |  |  |  |  |  |  |  |  |  |  | 
COc1ncc(-c2cnc3nc(N)c(-c4ccccc4)cc3c2)cc1NS(=O)(=O)c1ccc(F)cc1F | 6 | 5.3 | 631 | 5.4 | 5.7 | 126 | 6310 |  |  |  |  |  |  |  |  |  |  | 
CCn1c(N)nc2ccc(-c3cnc(OC)c(S(=O)(=O)Nc4ccc(F)cc4F)c3)cc2c1=O | 6.4 | 6.9 | 39.8 | 6 | 6.8 | 20 | 158 |  |  |  |  |  |  |  |  |  |  | 
COc1ncc(-c2ccc3nc(N)n(-c4ccccc4)c(=O)c3c2)cc1NS(=O)(=O)c1ccc(C#N)cc1 | 6.3 | 6.6 | 1 | 7.5 | 7.6 | 0.631 | 50.1 |  |  |  |  |  |  |  |  |  |  | 
COc1ncc(-c2ccc3nc(N)n(-c4ccccc4)c(=O)c3c2)cc1NS(=O)(=O)c1cccnc1 | 7 | 8.4 | 0.316 | 7.4 | 8.5 | 1 | 6.31 |  |  |  |  |  |  |  |  |  |  | 
COc1ncc(-c2ccc3nc(N)n(-c4ccccc4)c(=O)c3c2)cc1NS(=O)(=O)c1ccc(F)cc1F | 7 | 8.2 | 1.58 | 7.2 | 8.2 | 0.501 | 3.98 | 60200 |  | 60 | 6 | 6.7 | 3580 |  |  |  |  | 

Second part, led by results:

pIC50 [1] | pIC50 [2] | IC50 [3] [nM] | pIC50 [4] | pIC50 [5] | IC50 (Hepatitis C virus [6]; [16]) [nM] | IC50 [7] [nM] | AUC [8] [ng·h/mL] | inhibition [9] | bioavailability [10] [%] | Tmax [11] [h] | half-life [12] [h] | Cmax [13] [ng/mL] | EC50 (Hepatitis C virus [14]; Hepatitis C virus, subtype 1a, ET, 48 h) [nM] | EC50 (Hepatitis C virus [15]) [nM] | EC50 (Hepatitis C virus [6]; [16]) [nM] | Structure (SMILES) | pIC50 (Hepatitis C virus [14]; et) | pIC50 (Hepatitis C virus [6]; et)
5.3 | 6.4 | 20 | 6.1 | 6.6 | 20 | 794 |  |  |  |  |  |  |  |  |  | COc1ncc(-c2ccc3nc(N)n(-c4ccccc4)c(=O)c3c2)cc1NS(C)(=O)=O |  | 
5 | 6 | 50.1 | 5.1 | 6 | 79.4 | 1580 |  |  |  |  |  |  |  |  |  | COc1ncc(-c2ccc3nc(N)n(-c4cccc(C(F)(F)F)c4)c(=O)c3c2)cc1S(=O)(=O)Nc1ccc(F)cc1F |  | 
4.9 | 6 | 6.31 | 5.5 | 6.3 | 5.01 | 1260 |  |  |  |  |  |  |  |  |  | COc1ncc(-c2ccc3nc(N)n(-c4ccccc4)c(=O)c3c2)cc1S(=O)(=O)Nc1ccc(F)cc1F |  | 
6.3 | 7.3 | 2.51 | 6.7 | 7.7 | 0.501 |  |  |  |  |  |  |  |  |  |  | COc1ncc(-c2ccc3nc(N)n(-c4ccccc4)c(=O)c3c2)cc1NS(=O)(=O)c1ccccc1 |  | 
4.2 | 4.2 | 7940 | 5 | 4.9 | > 5010 | 25100 |  |  |  |  |  |  |  |  |  | COc1ncc(-c2ccc3nc(N)c(-c4ccccc4)cc3n2)cc1NS(=O)(=O)c1ccc(F)cc1F |  | 
4.6 | 6.1 | 50.1 | 5 | 6.4 | 10 | 398 |  |  |  |  |  |  |  |  |  | COc1ncc(-c2ccc3nc(N)n(-c4ccc(C(F)(F)F)cc4)c(=O)c3c2)cc1S(=O)(=O)Nc1ccc(F)cc1F |  | 
6.4 | 7.2 | 1 | 6.8 | 7.6 | 0.398 | 39.8 |  |  |  |  |  |  |  |  |  | COc1ncc(-c2ccc3nc(N)n(-c4ccccc4)c(=O)c3c2)cc1NS(=O)(=O)c1ccccc1C |  | 
6.7 | 7.1 | 5.01 | 6.9 | 7.8 | 15.8 | 7.94 |  |  |  |  |  |  |  |  |  | COc1ncc(-c2ccc3nc(N)c(-c4ccccc4)nc3c2)cc1NS(=O)(=O)c1ccc(F)cc1F |  | 
5.8 | 5.7 | 200 | 5 | 6.2 | 158 | 1260 |  |  |  |  |  |  |  |  |  | COc1ncc(-c2cc3cc(-c4ccccc4)c(N)nc3cn2)cc1NS(=O)(=O)c1ccc(F)cc1F |  | 
4.8 | 5.8 | 31.6 | 6 | 5.6 | 6.31 | 1000 |  |  |  |  |  |  |  |  |  | COc1ncc(-c2ccc3nc(N)n(-c4ccccc4C(C)C)c(=O)c3c2)cc1S(=O)(=O)Nc1ccc(F)cc1F |  | 
